Activity calls are given as the source filed them.
Legend:
Mus musculus [1] = experiment: Anticonvulsant activity in albino Carworth Farms No.1 mouse assessed as protection against subcutaneous metrazol-induced seizure at 300 mg/kg, ip after 4 hrs; assay type: functional, organism-based; design: dose 300 mg/kg
Procedure, shortened: (§1)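 Mouse scMET test. Compound given i.p. (30, 100 or 300 mg/kg) in 0.5% methylcellulose. Pentylenetetrazole 85 mg/kg (CD97) given s.c. at 0.5 or 4 h, then mice observed for 30 min. Protection is absence of clonic spasms; scored as protected/tested.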

Mus musculus [2] = experiment: Anticonvulsant activity in albino Carworth Farms No.1 mouse assessed as protection against maximal electroshock-induced seizure at 30 mg/kg, ip after 0.5 hrs; assay type: functional, organism-based; design: dose 30 mg/kg
Procedure, shortened: (§2)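 Mouse MES test with compound given i.p. (30, 100 or 300 mg/kg) in 0.5% methylcellulose; tested at 0.5 and 4 h. Corneal stimulus of 50 mA at 60 Hz for 0.2 s, electrodes primed with 0.5% butacaine in 0.9% NaCl. Protection is abolition of hindlimb tonic extension; scored as protected/tested.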

Mus musculus [3] = experiment: Anticonvulsant activity in albino Carworth Farms No.1 mouse assessed as protection against subcutaneous metrazol-induced seizure at 100 mg/kg, ip after 0.5 hrs; assay type: functional, organism-based; design: dose 100 mg/kg; procedure, shortened: as §1
Mus musculus [4] = experiment: Neurotoxicity in albino Carworth Farms No.1 mouse assessed as motor impairment at 100 mg/kg, ip after 1 hr by rotarod test; assay type: toxicity, organism-based; design: dose 100 mg/kg, route intraperitoneal; conditions: in vivo
Procedure, shortened: (§3)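 Rotorod neurotoxicity in mice (18–25 g) following i.p. dosing of a suspension in 0.5% methylcellulose in water, tested at intervals between 0.25 and 4 h. Impairment was scored as failure to keep equilibrium on a 6 r.p.m. rod, reported as number impaired/number tested.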

Mus musculus [5] = experiment: Anticonvulsant activity in albino Carworth Farms No.1 mouse assessed as protection against subcutaneous metrazol-induced seizure at 30 mg/kg, ip after 4 hrs; assay type: functional, organism-based; design: dose 30 mg/kg; procedure, shortened: as §1
Mus musculus [6] = experiment: Neurotoxicity in albino Carworth Farms No.1 mouse assessed as motor impairment at 300 mg/kg, ip after 0.5 hrs by rotarod test; assay type: toxicity, organism-based; design: dose 300 mg/kg, route intraperitoneal; conditions: in vivo
Procedure, shortened: (§4)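 Rotorod neurotoxicity in mice at 6 r.p.m. Compound given i.p. (30, 100, 300 mg/kg) in 0.5% methylcellulose; tested at 30 min and 4 h. Impairment is inability to keep equilibrium on the rod for a given time; scored as impaired/tested.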

Mus musculus [7] = experiment: Anticonvulsant activity in albino Carworth Farms No.1 mouse assessed as protection against maximal electroshock-induced seizure at 100 mg/kg, ip after 4 hrs; assay type: functional, organism-based; design: dose 100 mg/kg; procedure, shortened: as §2
Mus musculus [8] = experiment: Anticonvulsant activity in albino Carworth Farms No.1 mouse assessed as protection against electric-current for 3 secs-induced seizure at 100 mg/kg, ip after 0.25 hrs by 6Hz minimal clonic seizure test; assay type: functional, organism-based; design: dose 100 mg/kg
Procedure, shortened: (§5)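 6 Hz psychomotor seizure test in mice. Compound given i.p. as a suspension in 0.5% methylcellulose. Corneal stimulation at 32 mA, 0.2-ms monopolar rectangular pulses at 6 Hz for 3 s, from a constant-current device. Tests run 0.25–4 h after dosing. A mouse counted as protected if it resumed normal exploratory behaviour within 10 s; scored as protected/tested.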

Mus musculus [9] = experiment: Neurotoxicity in albino Carworth Farms No.1 mouse assessed as motor impairment at 300 mg/kg, ip after 4 hrs by rotarod test; assay type: toxicity, organism-based; design: dose 300 mg/kg, route intraperitoneal; conditions: in vivo; procedure, shortened: as §4
Mus musculus [10] = experiment: Anticonvulsant activity in albino Carworth Farms No.1 mouse assessed as protection against electric-current for 3 secs-induced seizure at 100 mg/kg, ip after 1 hr by 6Hz minimal clonic seizure test; assay type: functional, organism-based; design: dose 100 mg/kg; procedure, shortened: as §5
Mus musculus [11] = experiment: Anticonvulsant activity in albino Carworth Farms No.1 mouse assessed as protection against electric-current for 3 secs-induced seizure at 100 mg/kg, ip after 4 hrs by 6Hz minimal clonic seizure test; assay type: functional, organism-based; design: dose 100 mg/kg; procedure, shortened: as §5
Mus musculus [12] = experiment: Anticonvulsant activity in albino Carworth Farms No.1 mouse assessed as protection against maximal electroshock-induced seizure at 30 mg/kg, ip after 4 hrs; assay type: functional, organism-based; design: dose 30 mg/kg; procedure, shortened: as §2
Mus musculus [13] = experiment: Neurotoxicity in albino Carworth Farms No.1 mouse assessed as motor impairment at 100 mg/kg, ip after 2 hrs by rotarod test; assay type: toxicity, organism-based; design: dose 100 mg/kg, route intraperitoneal; conditions: in vivo; procedure, shortened: as §3
Mus musculus [14] = experiment: Neurotoxicity in albino Carworth Farms No.1 mouse assessed as motor impairment at 30 mg/kg, ip after 4 hrs by rotarod test; assay type: toxicity, organism-based; design: dose 30 mg/kg, route intraperitoneal; conditions: in vivo; procedure, shortened: as §4
Mus musculus [15] = experiment: Anticonvulsant activity in albino Carworth Farms No.1 mouse assessed as protection against maximal electroshock-induced seizure at 300 mg/kg, ip after 0.5 hrs; assay type: functional, organism-based; design: dose 300 mg/kg; procedure, shortened: as §2
Mus musculus [16] = experiment: Anticonvulsant activity in albino Carworth Farms No.1 mouse assessed as protection against subcutaneous metrazol-induced seizure at 30 mg/kg, ip after 0.5 hrs; assay type: functional, organism-based; design: dose 30 mg/kg; procedure, shortened: as §1
Mus musculus [17] = experiment: Anticonvulsant activity in albino Carworth Farms No.1 mouse assessed as protection against subcutaneous metrazol-induced seizure at 100 mg/kg, ip after 4 hrs; assay type: functional, organism-based; design: dose 100 mg/kg; procedure, shortened: as §1
Mus musculus [18] = experiment: Neurotoxicity in albino Carworth Farms No.1 mouse assessed as motor impairment at 30 mg/kg, ip after 0.5 hrs by rotarod test; assay type: toxicity, organism-based; design: dose 30 mg/kg, route intraperitoneal; conditions: in vivo; procedure, shortened: as §4
Mus musculus [19] = experiment: Anticonvulsant activity in albino Carworth Farms No.1 mouse assessed as protection against subcutaneous metrazol-induced seizure at 300 mg/kg, ip after 0.5 hrs; assay type: functional, organism-based; design: dose 300 mg/kg; procedure, shortened: as §1
Mus musculus [20] = experiment: Neurotoxicity in albino Carworth Farms No.1 mouse assessed as motor impairment at 100 mg/kg, ip after 4 hrs by rotarod test; assay type: toxicity, organism-based; design: dose 100 mg/kg, route intraperitoneal; conditions: in vivo; procedure, shortened: as §4
Mus musculus [21] = experiment: Neurotoxicity in albino Carworth Farms No.1 mouse assessed as motor impairment at 100 mg/kg, ip after 0.25 hrs by rotarod test; assay type: toxicity, organism-based; design: dose 100 mg/kg, route intraperitoneal; conditions: in vivo; procedure, shortened: as §3
Mus musculus [22] = experiment: Anticonvulsant activity in albino Carworth Farms No.1 mouse assessed as protection against maximal electroshock-induced seizure at 100 mg/kg, ip after 0.5 hrs; assay type: functional, organism-based; design: dose 100 mg/kg; procedure, shortened: as §2
Mus musculus [23] = experiment: Anticonvulsant activity in albino Carworth Farms No.1 mouse assessed as protection against electric-current for 3 secs-induced seizure at 100 mg/kg, ip after 2 hrs by 6Hz minimal clonic seizure test; assay type: functional, organism-based; design: dose 100 mg/kg; procedure, shortened: as §5
Mus musculus [24] = experiment: Anticonvulsant activity in albino Carworth Farms No.1 mouse assessed as protection against maximal electroshock-induced seizure at 300 mg/kg, ip after 4 hrs; assay type: functional, organism-based; design: dose 300 mg/kg; procedure, shortened: as §2
Mus musculus [25] = experiment: Neurotoxicity in albino Carworth Farms No.1 mouse assessed as motor impairment at 100 mg/kg, ip after 0.5 hrs by rotarod test; assay type: toxicity, organism-based; design: dose 100 mg/kg, route intraperitoneal; conditions: in vivo; procedure, shortened: as §4
Rattus norvegicus [26] = experiment: Toxicity in albino Sprague-Dawley rat pilocarpine-induced status epilepticus model assessed as change in body weight in protected rat at 600 mg/kg, ip measured after 24 hrs of time from first stage 3 seizures; assay type: organism-based; design: dose 600 mg/kg, route intraperitoneal; conditions: in vivo
Procedure, shortened: (§6)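 Pilocarpine-induced status prevention in male albino Sprague-Dawley rats (150–180 g). Compound given i.p. and followed by a pilocarpine challenge. Animals were sorted as protected or non-protected, and average body weight change (g) ± S.E.M. was recorded for each group.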

Mus musculus [27] = experiment: Anticonvulsant activity in ip dosed albino Carworth Farms No.1 mouse assessed as time needs to show peak effect for protection against maximal electroshock-induced seizure; assay type: functional
Rattus norvegicus [28] = experiment: Toxicity in albino Sprague-Dawley rat pilocarpine-induced status epilepticus model assessed as change in body weight in non-protected rat at 600 mg/kg, ip measured after 24 hrs of time from first stage 3 seizures; assay type: organism-based; design: dose 600 mg/kg, route intraperitoneal; conditions: in vivo; procedure, shortened: as §6
[29] = Neurotoxicity in ip dosed albino Carworth Farms No.1 mouse assessed as motor impairment after 0.25 hrs by rotarod test; assay type: toxicity, organism-based; conditions: Carworth Farms No.1 (albino), in vivo
Procedure, shortened: (§7)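 Mouse quantification at the time of peak effect, compound given i.p. in 0.5% methylcellulose. Groups of at least eight mice received varied doses until at least two points fell between 100 and 0% response. PI = TD50/ED50 MES.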

Mus musculus [30] = experiment: Anticonvulsant activity in ip dosed albino Carworth Farms No.1 mouse assessed as protection against subcutaneous metrazol-induced seizure after 0.25 hrs; assay type: functional; conditions: albino Carworth Farms No.1, 0.25 h
Procedure, shortened: (§8)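 Mouse quantification at the time of peak effect, compound given i.p. in 0.5% methylcellulose. Groups of at least eight mice received varied doses until at least two points fell between 100 and 0% response. ED50 (MES, scMET) and TD50 (rotorod) with 95% CI by probit analysis (Finney). PI = TD50/ED50 MES.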

Mus musculus [31] = experiment: Anticonvulsant activity in ip dosed albino Carworth Farms No.1 mouse assessed as protection against maximal electroshock-induced seizure after 0.25 hrs; assay type: functional; conditions: albino Carworth Farms No.1, ip; procedure, shortened: as §8
Mus musculus [32] = species: Mus musculus; experiment: Protective index, ratio of TD50 for albino Carworth Farms No.1 mouse to ED50 for albino Carworth Farms No.1 mouse by maximal electroshock-induced seizure test; assay type: functional; procedure, shortened: as §7
Rattus norvegicus [33] = experiment: Anticonvulsant activity in albino Sprague-Dawley rat assessed as protection against pilocarpine-induced status epilepticus at 600 mg/kg, ip measured after time from first stage 3 seizures; assay type: functional, organism-based; design: dose 600 mg/kg
Procedure, shortened: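 Male albino Sprague-Dawley rats (150–180 g) given compound i.p., then a pilocarpine challenge dose immediately (0 min) or 30 min after treatment. Outcome scored as protection or no protection from epileptic seizures, reported as number protected/number tested.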

O=C1[C@@H]2CCCN2[C@H](c2ccccc2)C(=O)N1CCc1ccccc1
inactive: Activity (Mus musculus [1]) | Activity (Mus musculus [2]) | Activity (Mus musculus [3]) | Activity (Mus musculus [5]) | Activity (Mus musculus [7]) | Activity (Mus musculus [8]) | Activity (Mus musculus [10]) | Activity (Mus musculus [11]) | Activity (Mus musculus [12]) | Activity (Mus musculus [15]) | Activity (Mus musculus [16]) | Activity (Mus musculus [17]) | Activity (Mus musculus [19]) | Activity (Mus musculus [22]) | Activity (Mus musculus [23]) | Activity (Mus musculus [24])
Non-toxic: Activity (Mus musculus [4]) | Activity (Mus musculus [6]) | Activity (Mus musculus [9]) | Activity (Mus musculus [13]) | Activity (Mus musculus [14]) | Activity (Mus musculus [18]) | Activity (Mus musculus [20]) | Activity (Mus musculus [21]) | Activity (Mus musculus [25])

Cl.O=C1[C@H](c2ccccc2)N2CCC[C@H]2C(=O)N1CCc1ccccc1
inactive: Activity (Mus musculus [1]) | Activity (Mus musculus [2]) | Activity (Mus musculus [3]) | Activity (Mus musculus [5]) | Activity (Mus musculus [7]) | Activity (Mus musculus [12]) | Activity (Mus musculus [16]) | Activity (Mus musculus [17]) | Activity (Mus musculus [19]) | Activity (Rattus norvegicus [33])
80.6 mg/kg: ED50 (Mus musculus [31])
-18.8 g: Activity (Rattus norvegicus [28])
0.25 h: Time (Mus musculus [27])
active: Activity (Mus musculus [15]) | Activity (Mus musculus [22]) | Activity (Mus musculus [24])
Non-toxic: Activity (Mus musculus [6]) | Activity (Mus musculus [9]) | Activity (Mus musculus [14]) | Activity (Mus musculus [18]) | Activity (Mus musculus [25])
> 200 mg/kg: ED50 (Mus musculus [30])
-10 g: Activity (Rattus norvegicus [26])
2.2: Ratio TD50/ED50 (Mus musculus [32])
178 mg/kg: TD50 at 0.25 h [29]
